≈ marks a conversion by molar mass, not a printed value. Calls of active or inactive are those of the source. No cut-off for these calls is given here.
Columns and labels:
Staphylococcus aureus [1] = experiment: Antibacterial activity against methicillin-resistant Staphylococcus aureus NRS484 assessed as inhibition of visible bacterial growth incubated for 18 to 20 hrs by CLSI method; type: functional; details: time 18-20 hrs
Outline: (§1)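 CLSI broth microdilution. Strains grown aerobically overnight on tryptic soy agar at 37 °C, adjusted to 0.5 McFarland and diluted in cation-adjusted Mueller–Hinton broth to about 5×10^5 CFU/mL. Compounds and control drugs serially diluted across the plate. Incubated aerobically at 37 °C for 18-20 h. MIC is the lowest concentration with no visible growth.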

Streptococcus pneumoniae [2] = experiment: Antibacterial activity against cephalosporin-resistant Streptococcus pneumoniae ATCC 51916 assessed as inhibition of visible bacterial growth incubated for 18 to 20 hrs by CLSI method; type: functional; details: time 18-20 hrs; outline: as §1
Streptococcus pneumoniae [3] = experiment: Antibacterial activity against […] Streptococcus pneumoniae ATCC 700677 assessed as inhibition of visible bacterial growth incubated for 18 to 20 hrs by CLSI method; type: functional; details: time 18-20 hrs; outline: as §1
Enterococcus faecalis [4] = experiment: Antibacterial activity against vancomycin- resistant Enterococcus faecalis ATCC 51299 assessed as inhibition of visible bacterial growth incubated for 18 to 20 hrs by CLSI method; type: functional; details: time 18-20 hrs; outline: as §1
Enterococcus faecalis [5] = experiment: Antibacterial activity against vancomycin- resistant Enterococcus faecalis ATCC 700221 assessed as inhibition of visible bacterial growth incubated for 18 to 20 hrs by CLSI method; type: functional; details: time 18-20 hrs; outline: as §1
Listeria monocytogenes = experiment: Antibacterial activity against Listeria monocytogenes ATCC 19111 assessed as inhibition of visible bacterial growth incubated for 18 to 20 hrs by CLSI method; type: functional; details: time 18-20 hrs
Outline: (§2)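 Broth microdilution per CLSI. Strains grown aerobically overnight on TSA at 37 °C, suspended to 0.5 McFarland, diluted in CAMHB to about 5×10^5 CFU/mL. Agents serially diluted across plate; aerobic incubation 37 °C for 18-20 h. MIC = lowest concentration completely preventing visible growth.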

Staphylococcus aureus [6] = experiment: Bactericidal activity against methicillin-resistant Staphylococcus aureus ATCC 33592 assessed as reduction in bacterial growth incubated for 18 hrs by CLSI method; type: functional
Staphylococcus aureus [7] = experiment: Antibacterial activity against methicillin-resistant Staphylococcus aureus USA400 infected in mouse J774 cells assessed as log reduction in intracellular growth at 8 ug/ml incubated for 18 to 22 hrs; type: functional; details: dose 8.0 µg/ml, time 18-22 hrs
Outline: (§3)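 J774 murine macrophages grown in DMEM with 10% FBS at 37 °C, 5% CO2. Cells infected with MRSA USA400 at MOI about 10:1 for 1 h, then washed with gentamicin to remove extracellular bacteria. Agents added at 8 or 16 μg/mL in triplicate, with DMSO vehicle control, for 24 h. Cells lysed with 0.1% Triton-X, lysates plated on tryptic soy agar, and CFU counted after 18-22 h at 37 °C. Analysed by two-way ANOVA with Dunnett's test.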

Staphylococcus aureus [8] = experiment: Antibacterial activity against methicillin-resistant Staphylococcus aureus USA400 infected in mouse J774 cells assessed as log reduction in intracellular growth at 16 ug/ml incubated for 18 to 22 hrs; type: functional; details: dose 16.0 µg/ml, time 18-22 hrs; outline: as §3
Staphylococcus aureus [9] = experiment: Antibacterial activity against Staphylococcus aureus ATCC 25923 assessed as inhibition of visible bacterial growth incubated for 18 to 20 hrs by CLSI method; type: functional; details: time 18-20 hrs; outline: as §1
Staphylococcus aureus [10] = experiment: Antibacterial activity against methicillin-resistant Staphylococcus aureus ATCC 33592 assessed as inhibition of visible bacterial growth incubated for 18 to 20 hrs by CLSI method; type: functional; details: time 18-20 hrs; outline: as §1
Staphylococcus aureus [11] = experiment: Antibacterial activity against methicillin-sensitive Staphylococcus aureus ATCC 6538 assessed as inhibition of visible bacterial growth incubated for 18 to 20 hrs by CLSI method; type: functional; details: time 18-20 hrs; outline: as §1
Staphylococcus aureus [12] = experiment: Antibacterial activity against methicillin-sensitive Staphylococcus aureus NRS 107 assessed as inhibition of visible bacterial growth incubated for 18 to 20 hrs by CLSI method; type: functional; details: time 18-20 hrs; outline: as §1
Staphylococcus aureus [13] = experiment: Antibacterial activity against methicillin-resistant Staphylococcus aureus NRS 119 assessed as inhibition of visible bacterial growth incubated for 18 to 20 hrs by CLSI method; type: functional; details: time 18-20 hrs; outline: as §1
Staphylococcus aureus [14] = experiment: Antibacterial activity against methicillin-resistant Staphylococcus aureus NRS382 assessed as inhibition of visible bacterial growth incubated for 18 to 20 hrs by CLSI method; type: functional; details: time 18-20 hrs; outline: as §1
Staphylococcus aureus [15] = experiment: Antibacterial activity against methicillin-resistant Staphylococcus aureus NRS383 assessed as inhibition of visible bacterial growth incubated for 18 to 20 hrs by CLSI method; type: functional; details: time 18-20 hrs; outline: as §1
Staphylococcus aureus [16] = experiment: Antibacterial activity against methicillin-resistant Staphylococcus aureus NRS384 assessed as inhibition of visible bacterial growth incubated for 18 to 20 hrs by CLSI method; type: functional; details: time 18-20 hrs; outline: as §1
Staphylococcus aureus [17] = experiment: Antibacterial activity against methicillin-resistant Staphylococcus aureus NRS123 assessed as inhibition of visible bacterial growth incubated for 18 to 20 hrs by CLSI method; type: functional; details: time 18-20 hrs; outline: as §1
Staphylococcus aureus [18] = experiment: Antibacterial activity against methicillin-resistant Staphylococcus aureus NRS385 assessed as inhibition of visible bacterial growth incubated for 18 to 20 hrs by CLSI method; type: functional; details: time 18-20 hrs; outline: as §1
Staphylococcus aureus [19] = experiment: Antibacterial activity against methicillin-resistant Staphylococcus aureus NRS386 assessed as inhibition of visible bacterial growth incubated for 18 to 20 hrs by CLSI method; type: functional; details: time 18-20 hrs; outline: as §1
Staphylococcus aureus [20] = experiment: Antibacterial activity against methicillin-resistant Staphylococcus aureus NRS387 assessed as inhibition of visible bacterial growth incubated for 18 to 20 hrs by CLSI method; type: functional; details: time 18-20 hrs; outline: as §1
Staphylococcus aureus [21] = experiment: Antibacterial activity against methicillin-resistant Staphylococcus aureus NRS483 assessed as inhibition of visible bacterial growth incubated for 18 to 20 hrs by CLSI method; type: functional; details: time 18-20 hrs; outline: as §1
Staphylococcus aureus [22] = experiment: Antibacterial activity against vancomycin-resistant Staphylococcus aureus 10 assessed as inhibition of visible bacterial growth incubated for 18 to 20 hrs by CLSI method; type: functional; details: time 18-20 hrs; outline: as §1
Staphylococcus aureus [23] = experiment: Antibacterial activity against vancomycin-resistant Staphylococcus aureus 12 assessed as inhibition of visible bacterial growth incubated for 18 to 20 hrs by CLSI method; type: functional; details: time 18-20 hrs; outline: as §1
[24] = tested on: Staphylococcus epidermidis; experiment: Antibacterial activity against Staphylococcus epidermidis NRS101 assessed as inhibition of visible bacterial growth incubated for 18 to 20 hrs by CLSI method; type: functional; details: time 18-20 hrs; outline: as §2
Escherichia coli = experiment: Antibacterial activity against Escherichia coli ATCC 25404 assessed as inhibition of visible bacterial growth at 16 ug/ml incubated for 18 to 20 hrs by CLSI method; type: functional, organism-based; details: B ATCC 25404, dose 16.0 µg/ml, time 18-20 hrs; outline: as §1
Pseudomonas aeruginosa = experiment: Antibacterial activity against Pseudomonas aeruginosa ATCC 27853 assessed as inhibition of visible bacterial growth at 16 ug/ml incubated for 18 to 20 hrs by CLSI method; type: functional, organism-based; details: dose 16.0 µg/ml, time 18-20 hrs; outline: as §1
Acinetobacter baumannii = experiment: Antibacterial activity against Acinetobacter baumannii ATCC 19606 RW4 assessed as inhibition of visible bacterial growth at 16 ug/ml incubated for 18 to 20 hrs by CLSI method; type: functional, organism-based; details: ATCC 19606 = CIP 70.34 = JCM 6841 RW4, dose 16.0 µg/ml, time 18-20 hrs; outline: as §1
Caco-2 = experiment: Cytotoxicity against human Caco2 cells assessed as reduction in cell viability at 128 ug/ml incubated for 2 hrs by MTS assay; type: cell-based; details: caco-2, 2 h, dose 128 µg/ml
[25] = Hemolytic activity in human RBC at 128 ug/ml incubated for 60 mins relative to control; type: ADME, cell-based, Erythrocyte; details: red blood cells (erythrocytes), dose 128 µg/ml, read-out: Activity
Outline: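 Single-donor human erythrocytes as a 5% v/v suspension in PBS. Compounds serially diluted in PBS, in triplicate, and incubated with RBCs at 37 °C for 60 min. PBS served as the negative control and Triton-X as the positive control. Samples spun at 4,000 rpm for 5 min and supernatant absorbance read at 540 nm. Percent hemolysis = 100×(sample−negative)/(positive−negative).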

Staphylococcus aureus [26] = experiment: Synergistic antibacterial activity against methicillin-resistant Staphylococcus aureus ATCC 33592 assessed as fractional inhibitory concentration index in presence of linezolid by checkerboard assay; type: functional
Staphylococcus aureus [27] = experiment: Synergistic antibacterial activity against methicillin-resistant Staphylococcus aureus ATCC 33592 assessed as fractional inhibitory concentration index in presence of methicillin by checkerboard assay; type: functional
Staphylococcus aureus [28] = experiment: Synergistic antibacterial activity against methicillin-resistant Staphylococcus aureus ATCC 33592 assessed as fractional inhibitory concentration index in presence of daptomycin by checkerboard assay; type: functional
Staphylococcus aureus [29] = experiment: Synergistic antibacterial activity against methicillin-resistant Staphylococcus aureus ATCC 33592 assessed as fractional inhibitory concentration index in presence of Vancomycin; type: functional
Staphylococcus aureus [30] = experiment: Bacteriostatic activity against methicillin-resistant Staphylococcus aureus ATCC 33592 assessed as reduction in bacterial growth incubated for 18 hrs by CLSI method; type: functional
Staphylococcus aureus [31] = experiment: Antibacterial activity against methicillin-resistant Staphylococcus aureus ATCC 33592 assessed as reduction in bacterial count at 3 x MIC incubated upto 24 hrs by time kill analysis; type: functional; details: time hrs <=24
Outline: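 Time-kill assay. […] Samples taken at 0, 2, 4, 8, 12 and 24 h, serially diluted in PBS and plated on tryptic soy agar. Viable CFU/mL counted after 18-20 h at 37 °C.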

J774 = experiment: Cytotoxicity against mouse J774 cells assessed as reduction in cell viability at 32 ug/ml incubated for 24 hrs by MTS assay; type: cell-based; details: j774, 24 h, dose 32 µg/ml

## CN[C@H](CC(C)C)C(=O)N[C@H]1C(=O)N[C@@H](CC(N)=O)C(=O)N[C@H]2C(=O)N[C@H]3C(=O)N[C@H](C(=O)N[C@H](C(=O)O)c4cc(O)cc(O)c4-c4cc3ccc4O)[C@H](O)c3ccc(c(Cl)c3)Oc3cc2cc(c3O[C@@H]2O[C@H](CO)[C@@H](O)[C@H](O)[C@H]2O[C@H]2C[C@](C)(N)[C@H](O)[C@H](C)O2)Oc2ccc(cc2Cl)[C@H]1O [VANCOMYCIN]
Staphylococcus aureus [1]
  MIC: > 2 µg/mL
Streptococcus pneumoniae [2]
  MIC: 0.5 µg/mL (≈ 0.345 µM)
Streptococcus pneumoniae [3]
  MIC: 1 µg/mL (≈ 0.69 µM)
Enterococcus faecalis [4]
  MIC: 32 µg/mL (≈ 22.1 µM)
Enterococcus faecalis [5]
  MIC: > 64 µg/mL
Listeria monocytogenes
  MIC: 0.5 µg/mL (≈ 0.345 µM)
Staphylococcus aureus [6]
  MBC: 1 µg/mL (≈ 0.69 µM)
Staphylococcus aureus [7]
  Activity: inactive
Staphylococcus aureus [8]
  Activity: inactive

## O=C(Nc1nnc(-c2cccs2)o1)c1ccc([N+](=O)[O-])cc1
Staphylococcus aureus [9]
  MIC: 4 µg/mL (≈ 12.6 µM)
Staphylococcus aureus [10]
  MIC: 8 µg/mL (≈ 25.3 µM)

## O=C(Nc1nnc(-c2cccs2)o1)c1ccc(OC(F)(F)F)cc1
Staphylococcus aureus [9]
  MIC: 1 µg/mL (≈ 2.81 µM)
Staphylococcus aureus [10]
  MIC: 1 µg/mL (≈ 2.81 µM)
Staphylococcus aureus [11]
  MIC: 1 µg/mL (≈ 2.81 µM)
Staphylococcus aureus [12]
  MIC: 1 µg/mL (≈ 2.81 µM)
Staphylococcus aureus [13]
  MIC: 1 µg/mL (≈ 2.81 µM)
Staphylococcus aureus [14]
  MIC: 1 µg/mL (≈ 2.81 µM)
Staphylococcus aureus [15]
  MIC: 2 µg/mL (≈ 5.63 µM)
Staphylococcus aureus [16]
  MIC: 0.5 µg/mL (≈ 1.41 µM)
Staphylococcus aureus [17]
  MIC: 1 µg/mL (≈ 2.81 µM)
Staphylococcus aureus [18]
  MIC: 2 µg/mL (≈ 5.63 µM)
Staphylococcus aureus [19]
  MIC: 1 µg/mL (≈ 2.81 µM)
Staphylococcus aureus [20]
  MIC: 2 µg/mL (≈ 5.63 µM)
Staphylococcus aureus [21]
  MIC: 1 µg/mL (≈ 2.81 µM)
Staphylococcus aureus [1]
  MIC: 0.5 µg/mL (≈ 1.41 µM)
Staphylococcus aureus [22]
  MIC: 1 µg/mL (≈ 2.81 µM)
Staphylococcus aureus [23]
  MIC: 1 µg/mL (≈ 2.81 µM)
[24]
  MIC: 0.5 µg/mL (≈ 1.41 µM)
Streptococcus pneumoniae [2]
  MIC: 2 µg/mL (≈ 5.63 µM)
Streptococcus pneumoniae [3]
  MIC: 1 µg/mL (≈ 2.81 µM)
Enterococcus faecalis [4]
  MIC: 8 µg/mL (≈ 22.5 µM)
Enterococcus faecalis [5]
  MIC: 4 µg/mL (≈ 11.3 µM)
Listeria monocytogenes
  MIC: 2 µg/mL (≈ 5.63 µM)
Escherichia coli
  inhibition: inactive
Pseudomonas aeruginosa
  inhibition: inactive
Acinetobacter baumannii
  inhibition: inactive
Caco-2
  Activity: Non-Toxic
[25]
  hemolysis at 1 h, 128 ug/ml: 20%
Staphylococcus aureus [26]
  fractional inhibitory concentration index (FICI): 1.25
Staphylococcus aureus [27]
  fractional inhibitory concentration index (FICI): 0.63
Staphylococcus aureus [28]
  fractional inhibitory concentration index (FICI): 0.5
Staphylococcus aureus [29]
  fractional inhibitory concentration index (FICI): 1.06
Staphylococcus aureus [30]
  MBC: > 128 µg/mL
Staphylococcus aureus [31]
  Activity: 0.69 log10CFU/ml
J774
  Activity: Non-Toxic

## O=C(Nc1nnc(-c2cccs2)o1)c1ccc(C(F)(F)F)s1
Staphylococcus aureus [9]
  MIC: 4 µg/mL (≈ 11.6 µM)
Staphylococcus aureus [10]
  MIC: 2 µg/mL (≈ 5.79 µM)

— ChEMBL document CHEMBL4715682, “Potent trifluoromethoxy, trifluoromethylsulfonyl, trifluoromethylthio and pentafluorosulfanyl containing (1,3,4-oxadiazol-2-yl)benzamides against drug-resistant Gram-positive bacteria” (RSC Med Chem, 2020)
